Reference: ChEMBL document CHEMBL1124060, “2-Ethynylbenzenealkanamines. A new class of calcium entry blockers” (1988)

Experiments:
Assay type in all cases: functional
Cavia porcellus [1] = species: Cavia porcellus; assay: Concentration needed to achieve a 75% increase in coronary blood flow in 'Langendorff', guinea pig heart (in vitro Negative inotropic potency)
In short: (§1)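 Isolated Langendorff-perfused guinea pig hearts infused with a range of drug concentrations; force (g), rate (beats/min) and coronary flow (mL/min) recorded. A linear regression of percent-control flow gives C175, the micromolar concentration raising flow to 175% of control, reported only if within the tested range. Raw data analysed by paired t tests.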

Cavia porcellus [2] = species: Cavia porcellus; assay: Concentration needed to achieve a 75% increase in coronary blood flow in 'Langendorff', guinea pig heart (in vitro negative inotropic activity); in short: as §1
Cavia porcellus [3] = species: Cavia porcellus; assay: Concentration needed to elicit a 75% increase beyond control in coronary flow in ''Langendorff'', guinea pig heart (in vitro); in short: as §1
Rattus norvegicus [4] = assay: Ability to lower blood pressure in the spontaneously hypertensive rat (SHR) at 1 mg/kg (p.o.); conditions: route oral
In short: (§2)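 Spontaneously hypertensive rats dosed orally at the stated dose; read-out is the maximum fall in blood pressure (mmHg), with significance shown as P.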

Oryctolagus cuniculus [5] = species: Oryctolagus cuniculus; assay: Inhibition of [Ca2+] influx in response to a stimulus of norepinephrine (NE, 10 uM) expressed as percent change from control
In short: (§3)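 Test compounds at 10 μM; tension and calcium influx each expressed as % change from control, measured against KCl ([…]) or NE (10 μM) stimulus.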

Rattus norvegicus [6] = assay: Ability to lower blood pressure in the spontaneously hypertensive rat (SHR) at 10 mg/kg (p.o.); conditions: route oral; in short: as §2
Oryctolagus cuniculus [7] = species: Oryctolagus cuniculus; assay: In vitro inhibition of development of isometric tension, in response to KCl (60 uM) in rabbit aorta expressed as percent change from control; in short: as §3
Oryctolagus cuniculus [8] = species: Oryctolagus cuniculus; assay: Inhibition of [Ca2+] influx in response to a stimulus of KCL (60 uM) expressed as percent change from control; in short: as §3
Oryctolagus cuniculus [9] = species: Oryctolagus cuniculus; assay: In vitro inhibition of development of isometric tension, in response to norepinephrine (NE, 10 uM) in rabbit aorta expressed as percent change from control; in short: as §3
Rattus norvegicus [10] = assay: Ability to lower blood pressure in the spontaneously hypertensive rat (SHR) at 100 mg/kg (p.o.); conditions: route oral
In short: (§4)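 Spontaneously hypertensive rats were given a single oral dose of the compound. The read-out was the maximum fall in blood pressure, in mmHg, after that dose. A P value for significance was reported with each value.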

Rattus norvegicus [11] = assay: Ability to lower blood pressure in the spontaneously hypertensive rat (SHR) at 29 mg/kg (p.o.); conditions: route oral; in short: as §4

Structure (SMILES) | P (Ei) (Cavia porcellus [1]) | Contractile force, % of control (Cavia porcellus [2]) [%] | C175 (Cavia porcellus [3]) [µM] | Max fall in blood pressure (Rattus norvegicus [4]) [mmHg] | Change (Oryctolagus cuniculus [5]) [%] | Max fall in blood pressure (Rattus norvegicus [6]) [mmHg] | Change (Oryctolagus cuniculus [7]) [%] | Change (Oryctolagus cuniculus [8]) [%] | Change (Oryctolagus cuniculus [9]) [%] | Max fall in blood pressure (Rattus norvegicus [10]) [mmHg] | Max fall in blood pressure (Rattus norvegicus [11]) [mmHg]
COc1ccc(C#Cc2ccccc2)c(CC(C)N(C)CCc2ccc(OC)c(OC)c2)c1 (stereo not drawn) | <0.05 | 70 | 0.025 | 53 |  |  |  |  |  |  | 
COc1cc(CCNC(C)Cc2cc(OC)ccc2C#Cc2ccccc2)cc(OC)c1 (stereo not drawn) | 0.026 | 120 | 0.00075 |  | -23 | 36 | -15 | -42 | -13 |  | 
COc1ccc(C#Cc2ccccc2)c(CC(C)N(C)CCc2ccc(Cl)c(Cl)c2)c1 (stereo not drawn) | >0.5 | 90 | 0.004 | 67 |  |  |  |  |  |  | 
COc1ccc(C#Cc2ccccc2)c(CCCN(C)CCc2ccc(OC)c(OC)c2)c1 | <0.05 | 85 | 3 |  |  |  |  |  |  | 62 | 
CCCCC#Cc1ccc(OC)cc1CCCN(C)CCc1ccc(OC)c(OC)c1 | >0.5 | 100 | 0.2 |  |  |  |  |  |  | 35 | 
COc1ccc(C#Cc2ccc([S+](C)[O-])cc2)c(CC(C)N(C)CCc2ccc(OC)c(OC)c2)c1 (stereo not drawn) | <0.001 | 10 | 3 |  |  |  |  |  |  |  | 29
